Source: PubChem (several laboratories)
Compounds with a hit are over-represented: about 3.7% of the library has one in this group of screens.
MPTP block: inhibitors of mitochondrial permeability transition pore; 1.4% of 360,000 active; inhibition, % at 10 µM; isolated mouse mitochondria, Ca2+ swelling absorbance, 30 min;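 active means inhibition of 50% or more, scaled per plate between neutral and stimulator controls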
aDG glyco act: alpha-DG glycosylation activation. activation, % at 10 µM. AID 624168. Pro5-aDG cells, alpha-DG glycosylation AlphaScreen (IIH6); 0% Pro5, 100% B10-LARGE cell signal. 0.22% of 360,000 active;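 active means activation of at least 8% versus controls, or a plate z-score of at least 8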;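 further: Pro5 are CHO cells carrying HIG-tagged alpha-DG that lacks glycosylation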
procasp7 counter: counter-screen: procaspase-7 (human) activation. recombinant procaspase-7, Ac-DEVD-pNA absorbance 405 nm; D23A/D198A/D206A triple mutant, cannot self-cleave; scale: DMSO 0, 5 µM enzyme 100. P55210. activation, % at 8.5 µM. 0.093% of 330,000 active;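 active means percent activation above the screen-wide mean plus 3 SD, cut at about 25% in these data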
Target sequence (P55210 whole entry D23A/D198A/D206A): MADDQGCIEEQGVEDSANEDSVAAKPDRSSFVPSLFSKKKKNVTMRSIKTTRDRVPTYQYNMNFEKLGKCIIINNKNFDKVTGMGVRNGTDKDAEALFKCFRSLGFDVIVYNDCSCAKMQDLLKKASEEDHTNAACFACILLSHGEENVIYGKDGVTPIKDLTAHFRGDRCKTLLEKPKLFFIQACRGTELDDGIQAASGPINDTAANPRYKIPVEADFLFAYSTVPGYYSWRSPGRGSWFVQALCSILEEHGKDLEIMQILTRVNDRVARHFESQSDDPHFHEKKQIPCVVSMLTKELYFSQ
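Replicates: singlicate. Assay system: Procaspase-7 triple mutant (PC-7 D3A). Signal: 405 nm absorbance of p-nitroaniline. Times: 1 h preincubation, 2 h reaction. Buffer or medium: Zinc-free HEPES pH 7.4 with 300 mM NaCl, 0.01% Triton X-100. Also added: DEVD-pNA substrate. Benchmarks: DMSO wells as 0%, DMSO with 5 µM added PC-7 as 100%.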
procasp3 activ: activates human procaspase-3 | P42574 | recombinant procaspase-3 D3A, Ac-DEVD-pNA absorbance 405 nm | activation, % at 8.5 µM | 0.11% of 330,000 active | AID 463141;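 active means activation above the mean of all tested compounds plus 3 SD, cut at about 21% in these data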
Target sequence (P42574 whole entry D9A/D28A/D175A): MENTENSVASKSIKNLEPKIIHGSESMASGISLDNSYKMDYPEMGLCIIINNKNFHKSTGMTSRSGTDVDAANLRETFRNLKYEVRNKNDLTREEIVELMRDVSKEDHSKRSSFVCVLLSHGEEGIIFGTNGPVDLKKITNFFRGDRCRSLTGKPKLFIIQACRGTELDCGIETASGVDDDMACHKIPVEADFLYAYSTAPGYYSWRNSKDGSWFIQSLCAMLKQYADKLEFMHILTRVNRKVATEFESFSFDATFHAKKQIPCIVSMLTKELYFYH
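System: Procaspase-3 D3A mutant. Medium: Zinc-free 300 mM NaCl, 50 mM HEPES, 0.01% Triton X-100. Schedule: 1 h preincubation plus 2 h reaction at 25 °C. Measured by: 405 nm absorbance of p-nitroaniline, reads at 0 and 120 min. Read-out: percent activation relative to control range.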
GRIN3A LBD mod: modulates the human NR3A ligand-binding domain | NR3A LBD differential scanning fluorimetry, Tm shift; 0% = protein alone, 100% = glycine-bound protein | Tm shift relative to glycine control, % at 25 µM | 2.5% of 340,000 active | AID 1259313;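 active means melting temperature shift of at least 10% of the positive control shift, at one fixed dose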
Each line names hits and unclear results; the compound was inactive in the other large screens.

O=c1[nH]c(NNC(=S)NCc2ccccc2)nc2c1C1(CCCCC1)Cc1ccccc1-2	GRIN3A LBD mod 26
CCOc1ccc(NC(=O)c2sc3nc(C)nc(N4CCOCC4)c3c2C)cc1	GRIN3A LBD mod 16.5
CC1(C)CC(=O)C2=C(C1)N1C(=C(C#N)C2c2ccc(Cl)cc2)N=C(N)c2ccccc21 (stereo unspecified)	none
CCc1nc2c(OCC=C(C)C)cccn2c1N(C)C(=O)c1ccc(OC)cc1	none (no result: procasp7 counter, procasp3 activ, GRIN3A LBD mod)
COc1ccc(NC(=O)c2ccc(C)cc2Cl)c([N+](=O)[O-])c1	GRIN3A LBD mod 11
Cc1nc(N/N=C/c2ccc(O)cc2)c2cnn(-c3ccccc3)c2n1	GRIN3A LBD mod 11.9
CCc1nn(CCCC(=O)NCc2ccc(OC(C)C)cc2)c(=O)c2cc3occc3n12	GRIN3A LBD mod 16
O=C(COC(=O)c1ccc(CO)cc1)Nc1ccc(OC(F)F)cc1	GRIN3A LBD mod 16
Cn1c(SCC(=O)Nc2cc(Cl)cc(Cl)c2)nnc1-c1ccc2nonc2c1	GRIN3A LBD mod 45
CCOC(=O)C1=CN(Cc2cccc(-c3ccc(F)cc3)c2)S(=O)(=O)N(C)C1C (stereo unspecified)	GRIN3A LBD mod 13
CCOC(=O)c1sc(NC(=O)CSc2nccn2C)nc1C	GRIN3A LBD mod 13
CCOc1cc(OCC)cc(C(=O)N2CCC[C@H]2C(=O)N2CCC[C@H]2C(=O)N(C)Cc2ccccc2)c1	none (no result: procasp7 counter, procasp3 activ, GRIN3A LBD mod)
COc1ccc(C(=O)CNc2ccccc2Br)cc1	GRIN3A LBD mod 17
CCc1nc2c(OCCC3CCCCC3)cccn2c1N(C)C(=O)c1ccccc1F	none (no result: procasp7 counter, procasp3 activ, GRIN3A LBD mod)
COc1ccc(C(=O)Nc2ccc(S(=O)(=O)N3CCCC3)cc2)cc1[N+](=O)[O-]	GRIN3A LBD mod 41.0
O=C(Nc1ccc(OC(F)(F)F)cc1)c1cc(S(=O)(=O)N2CCCCC2)ccc1N1CCOCC1	none (no result: procasp7 counter, procasp3 activ, GRIN3A LBD mod)
CS(=O)(=O)c1ccc(NC(=O)c2cccc(-n3cnnn3)c2)cc1	none
C/C(=N\Nc1ccc([N+](=O)[O-])cc1)c1cccc(N)c1	GRIN3A LBD mod 29
CCN(CC)C(=O)C1=C(C)N(Cc2ccc(F)cc2)C(=O)C(CC(=O)NCCN2CCOCC2)C1 (stereo unspecified)	none (no result: procasp7 counter, procasp3 activ, GRIN3A LBD mod)
Oc1ccc(C(=Nc2ccccc2)c2ccccc2)c(O)c1	none (no result: procasp7 counter, procasp3 activ)
CCOc1cccc(-c2c(C(=O)N/N=C/c3ccc(Br)cc3)nnn2-c2nonc2N)c1	GRIN3A LBD mod 17
O=C(C1CC(=O)N(c2ccc(F)c(Cl)c2)C1)N1CCOCC1 (stereo unspecified)	none (no result: procasp7 counter, procasp3 activ, GRIN3A LBD mod)
COc1cc2ncc(S(=O)(=O)c3ccccc3)c(N3CCCC(C)C3)c2cc1OC (stereo unspecified)	GRIN3A LBD mod 15
Cc1ccc(C(=O)N/N=C/c2ccc(-c3cccc(Cl)c3)o2)cn1	none
COC(=O)[C@]1(C)N[C@H](CN(C)C(=O)Nc2ccc(OC)cc2)[C@@H]2C(=O)N(C)C(=O)[C@@H]21	GRIN3A LBD mod 12.7
O=C(CCc1nc2cccnc2n1Cc1ccccc1)NCCc1ccc(Cl)cc1	GRIN3A LBD mod 11
CC(OC(=O)c1ccc(NC(=O)CC#N)cc1)C(=O)Nc1nc(-c2ccccc2)cs1 (stereo unspecified)	GRIN3A LBD mod 21
O=S(=O)(Nc1cccc(S(=O)(=O)N2CCCCC2)c1)c1ccccc1F	none
COc1cccc(NC(=O)CSc2nnc(NC(=O)C3CC3)s2)c1	GRIN3A LBD mod 31.0
CC1Cc2cc(S(=O)(=O)CCC(=O)NCc3ccco3)ccc2N1C(=O)C1CC1 (stereo unspecified)	none
CCOC(=O)c1cnc(SCC(=O)Nc2ccc(NC(C)=O)c(OC)c2)nc1N	none
NC(=S)N/N=C/c1c[nH]c2ccc(OCc3ccccc3)cc12	GRIN3A LBD mod 10
O=C(CC1S/C(=N/N=C/c2c[nH]c3ccc(OCc4ccccc4)cc23)NC1=O)Nc1ccccc1 (stereo unspecified)	GRIN3A LBD mod 23
O=C(Nc1ccc(-c2cn3ccsc3n2)cc1)C1CC1	GRIN3A LBD mod 14.6
Oc1ccc(C[C@H]2CN([C@@H](Cc3ccccc3)CN3CCCC3CN3C(=S)NC[C@@H]3Cc3ccccc3)C(=S)N2CC2CCCCC2)cc1 (stereo partly specified)	none (no result: procasp7 counter, procasp3 activ, GRIN3A LBD mod)
CCC1CCc2c(sc(NC(=O)CSc3nc(-c4ccco4)cc(C(F)(F)F)n3)c2C#N)C1 (stereo unspecified)	GRIN3A LBD mod 12.1
COc1ccc(-c2cc(-c3ccccc3)nc(SCC(=O)Nc3ncc(C)s3)c2C#N)cc1	GRIN3A LBD mod 20
O=[N+]([O-])c1ccc(NN=Cc2cccc3ccccc23)nc1	GRIN3A LBD mod 28.7 (no result: procasp7 counter, procasp3 activ)
COC(=O)c1sccc1NC(=O)COc1ccc(Cl)cc1Cl	none
COc1cc(OC)cc(C(=O)Nc2ccc(N3CCOCC3)cc2N2CCOCC2)c1	none
COC(=O)C(C)(C)c1cccnc1C#N	none (no result: procasp7 counter, procasp3 activ)
COc1ccc(C)cc1NC(=O)COC(=O)c1c(-c2ccccc2)noc1C	none (no result: procasp7 counter, procasp3 activ, GRIN3A LBD mod)
O=C1C(CN2CCCC2)CCCC1CN1CCCC1 (stereo unspecified)	none (no result: procasp7 counter, procasp3 activ)
CCN(CC)c1ccc(C=C2C(=O)OC3(CCCCC3)OC2=O)cc1	GRIN3A LBD mod 18
O=c1ccn([C@@H]2O[C@H](CNS(=O)(=O)C3CC3)[C@@H](O)[C@H]2O)c(=O)[nH]1	GRIN3A LBD mod 14 (no result: procasp7 counter, procasp3 activ)
C=CCNC(=S)NNc1nc2c(c(=O)[nH]1)C1(CCCC1)Cc1ccccc1-2	none
COc1cc(Cl)ccc1OCc1cc(C(=O)N2C[C@H]3CC[C@H]2C3)no1	GRIN3A LBD mod 13
Cc1cc(C(=O)N2CCN(S(=O)(=O)c3ccc(C)c(C)c3)CC2)no1	GRIN3A LBD mod 53 (no result: procasp7 counter, procasp3 activ)
COc1ccccc1-c1nnc(SCC(=O)Nc2c(Cl)cccc2Cl)o1	none
O=C(CCCC(=O)Nc1ccc(Br)cc1)N/N=C/c1ccccc1	GRIN3A LBD mod 10
Cc1ccc2c(=O)n3c(nc2c1)C(Cc1ccc(O)cc1)NC(=O)c1cc2ccccc2cc1-3 (stereo unspecified)	none (no result: procasp7 counter, procasp3 activ, GRIN3A LBD mod)
NS(=O)(=O)c1ccc(N2N=C(c3ccccc3)CC2c2ccc(F)cc2)cc1 (stereo unspecified)	procasp7 counter 86, procasp3 activ 64
C/C(=N\Nc1ccc([N+](=O)[O-])cc1)c1ccc(O)cc1	GRIN3A LBD mod 23
CC1(C(=O)Nc2ccc(Cl)c(Cl)c2)CCN1Cc1cc2ccccc2o1 (stereo unspecified)	none (no result: procasp7 counter, procasp3 activ, GRIN3A LBD mod)
CS(=O)(=O)NCCNc1ccc(C(F)(F)F)cc1[N+](=O)[O-]	none
CCOc1ccc(NC(=O)c2ccc(NC(=S)NC3CCCCC3)cc2)cc1	GRIN3A LBD mod 28.0
COc1cc(NC(=O)c2ccc([N+](=O)[O-])o2)ccc1NC(=O)c1cccs1	GRIN3A LBD mod 24
COc1ccc2[nH]c(C)c(CCNC(=S)Nc3ccc(F)cc3)c2c1	GRIN3A LBD mod 11.8
